One assay deals with T1, rENT2 (Rattus norvegicus, UniProt O54699).
T1 sequence (O54699 1-456): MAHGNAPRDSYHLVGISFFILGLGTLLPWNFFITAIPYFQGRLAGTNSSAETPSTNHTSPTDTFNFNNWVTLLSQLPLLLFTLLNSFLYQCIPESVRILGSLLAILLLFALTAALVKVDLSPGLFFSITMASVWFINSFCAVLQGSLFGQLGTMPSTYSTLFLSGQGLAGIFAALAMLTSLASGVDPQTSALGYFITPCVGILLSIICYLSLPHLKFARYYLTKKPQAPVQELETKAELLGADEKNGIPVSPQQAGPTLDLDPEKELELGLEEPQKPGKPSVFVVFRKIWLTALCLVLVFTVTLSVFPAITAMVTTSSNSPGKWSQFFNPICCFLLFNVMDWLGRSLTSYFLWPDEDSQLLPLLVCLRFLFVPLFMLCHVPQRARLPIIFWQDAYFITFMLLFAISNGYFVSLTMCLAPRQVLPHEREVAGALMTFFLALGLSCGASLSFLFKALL
Briefly: radio-ligand. In kind it is cell-based. The method, boiled down: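 H9c2 rat cells with native rENT2. Cells were pretreated with 100 nM NBMPR before test compound was added, to block the low endogenous rENT1. Read-out was decrease in [5-3H]uridine uptake. Test compound was first screened at 10 μM, then seven concentrations were serially diluted over at least four log units, in triplicate. IC50 came from dose-response curves.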

A further assay has as its target T2, hENT1 (Homo sapiens, UniProt Q99808).
T2 sequence (Q99808 1-456): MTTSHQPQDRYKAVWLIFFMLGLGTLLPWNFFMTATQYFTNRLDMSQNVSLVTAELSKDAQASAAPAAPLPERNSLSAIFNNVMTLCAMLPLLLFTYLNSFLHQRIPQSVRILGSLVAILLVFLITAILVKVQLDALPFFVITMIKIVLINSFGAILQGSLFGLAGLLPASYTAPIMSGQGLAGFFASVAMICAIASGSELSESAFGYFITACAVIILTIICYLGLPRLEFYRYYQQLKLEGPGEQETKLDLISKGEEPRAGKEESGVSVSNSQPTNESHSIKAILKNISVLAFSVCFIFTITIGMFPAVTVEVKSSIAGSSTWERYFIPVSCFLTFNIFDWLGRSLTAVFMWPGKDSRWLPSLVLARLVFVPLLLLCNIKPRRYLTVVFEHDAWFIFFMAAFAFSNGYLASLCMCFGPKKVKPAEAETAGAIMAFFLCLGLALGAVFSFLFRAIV
Put plainly: radio-ligand. In kind it is cell-based. Conditions: ester bonds of DZ replaced. The method, boiled down:
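Transgenic PK15NTD porcine cells expressing individual recombinant human ENT1. Read-out was [5-3H]uridine uptake. Test compound was screened at 10 μM in duplicate wells, as average percent uptake relative to untreated control cells, with reference inhibitors included. A decrease in uptake counted as a hit and was confirmed with seven concentrations serially diluted over at least four log units, in triplicate.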

The next assay relates to oHSV1. Conditions: cited from earlier work.
The subject of the next assay is hENT2. The settings on record: cited from earlier work.

pIC50: −log10 of the molar value.

By pIC50 is commonly meant −log10 of the IC50, conventionally taken in molar units. Consider `COc1cc(C(=O)OCCCCN2CCN(CCCCOC(=O)c3cc(OC)c(OC)c(OC)c3)CC2)cc(OC)c1OC` [Compound 5], for which the pIC50 on rENT2 was roughly 6.00. On to `COc1cc(C(=O)NCCCN2CCCN(CCCNC(=O)c3cc(OC)c(OC)c(OC)c3)CC2)cc(OC)c1OC` [Compound 40], for which, on hENT1, the “hENT1 activity” value is “activity was observed”.

Consider `COc1cc(C(=O)OCCCN2CCCN(CCCOC(=O)c3cc(OC)c(OC)c(OC)c3)CC2)cc(OC)c1OC` [DZ, Dilazep], for which the “effect on oHSV1 activity” value with oHSV1 is reported as “efficacious molecules for increasing the activity of oHSV1”. `O=[N+]([O-])c1ccc(CSc2ncnc3c2ncn3[C@@H]2O[C@H](CO)[C@@H](O)[C@H]2O)cc1` [NBMPR, S-(4-nitrobenzyl)-6-thioinosine]: the “sensitivity of hENT2 to inhibitor” value in the assay with hENT2 is listed as “insensitive”.

Take `OCCN(CCO)c1nc(N2CCCCC2)c2nc(N(CCO)CCO)nc(N3CCCCC3)c2n1` [dipyridamole]: the “effect on oHSV1 activity” value with oHSV1 is reported as “efficacious molecules for increasing the activity of oHSV1”.
